ChEMBL document CHEMBL1138476 (J Med Chem, 2009)
In brackets after ≈: the same amount, converted by molar mass. Activity calls are given as the source filed them. The rule behind the calls is not given here.

Assays:
[1] = test system: Canis familiaris; experiment: Cardiovascular activity in dog assessed as increase in mean […] pressure at 3 mg to 5 mg/kg, iv by dose escalation study; format: functional, Canis lupus familiaris
How it was run: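 Anesthetized mongrel dogs on sodium pentobarbital, mechanically ventilated, with left ventricular and arterial pressure transducers and ECG. Four dogs received 6 min iv infusions at escalating 0.3, 1, 3 and 5 mg/kg, 30 min apart; four control dogs received vehicle on the same schedule. Mean arterial pressure and dP/dt were recorded; plasma was sampled after each infusion.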

[2] = target: T1, Corticotropin-releasing factor-binding protein (Homo sapiens, UniProt P24387); experiment: Binding affinity to human recombinant CRF binding protein
T1 sequence (P24387 whole entry): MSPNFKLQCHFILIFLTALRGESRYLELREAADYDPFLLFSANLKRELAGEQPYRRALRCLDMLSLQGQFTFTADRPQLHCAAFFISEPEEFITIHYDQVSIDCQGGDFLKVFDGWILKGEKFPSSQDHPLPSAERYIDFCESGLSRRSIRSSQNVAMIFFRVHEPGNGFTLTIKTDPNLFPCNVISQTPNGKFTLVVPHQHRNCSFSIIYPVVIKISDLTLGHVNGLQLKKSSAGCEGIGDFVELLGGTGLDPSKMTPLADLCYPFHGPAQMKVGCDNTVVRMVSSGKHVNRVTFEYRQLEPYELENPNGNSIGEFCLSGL

[3] = test system: Rattus norvegicus; experiment: Effect on acute renal function in rat assessed as change in urine phosphate level per 100 gm body weight at 30 mg/kg, po (RVb= 8.7+/-2.3 mg/dl); format: functional
[4] = test system: Rattus norvegicus; experiment: Effect on acute renal function in rat assessed as change in urine volume per 100 gm body weight at 30 mg/kg, po (RVb= 1.7+/-0.2 ml/100g); format: functional
[5] = target: T2, Adenosine receptor A1 (Homo sapiens) (UniProt P30542); experiment: Inhibition of ligand binding in adenosine A1 receptor; design: scale not given: the % may be the effect or the level left
T2 sequence (whole entry): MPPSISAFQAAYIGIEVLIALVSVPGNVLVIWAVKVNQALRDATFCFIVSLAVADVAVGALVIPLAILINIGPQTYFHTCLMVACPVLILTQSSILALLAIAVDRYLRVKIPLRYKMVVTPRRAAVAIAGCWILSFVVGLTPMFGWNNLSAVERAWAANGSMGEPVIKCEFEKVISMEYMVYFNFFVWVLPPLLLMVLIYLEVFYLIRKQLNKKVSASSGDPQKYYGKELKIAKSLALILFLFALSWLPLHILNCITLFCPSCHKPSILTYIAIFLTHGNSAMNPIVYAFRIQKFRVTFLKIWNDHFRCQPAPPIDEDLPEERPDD
How it was run: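 Screened at 10^-7 and 10^-5 M for binding inhibition. Then run twice in a dose–response format on the cloned rat adenosine A1 receptor expressed in CHO cells to obtain Ki.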

[6] = test system: Canis familiaris; experiment: Effect on respiratory function in spontaneously breathing mongrel dog assessed as change in peak expiratory flow at 5 mg/kg after intravenous infusion for 30 mins (RVb= -3.3+/-6.4 %); format: functional, Canis lupus familiaris
[7] = test system: Canis familiaris; experiment: Effect on respiratory function in spontaneously breathing mongrel dog assessed as change in respiration rate at 5 mg/kg after intravenous infusion for 6 mins (RVb= -8.3+/-8.3 %); format: functional, Canis lupus familiaris
[8] = test system: Canis familiaris; experiment: Effect on respiratory function in spontaneously breathing mongrel dog assessed as change in respiration rate at 5 mg/kg after intravenous infusion for 60 mins (RVb= -19.5+/-16.3 %); format: functional, Canis lupus familiaris
[9] = test system: Canis familiaris; experiment: Effect on respiratory function in spontaneously breathing mongrel dog assessed as change in tidal volume at 5 mg/kg after intravenous infusion for 30 mins (RVb= 6.1+/-5.6 %); format: functional, Canis lupus familiaris
[10] = test system: Canis familiaris; experiment: Effect on respiratory function in spontaneously breathing mongrel dog assessed as change in minute volume at 5 mg/kg after intravenous infusion for 60 mins (RVb= -13.4+/-10.7 %); format: functional, Canis lupus familiaris
[11] = test system: Canis familiaris; experiment: Effect on respiratory function in spontaneously breathing mongrel dog assessed as change in pulmonary compliance at 5 mg/kg after intravenous infusion for 60 mins (RVb= -4.8+/-[…]); format: functional, Canis lupus familiaris
[12] = Plasma concentration in spontaneously breathing dog at 5 mg/kg, iv after 6 mins; format: ADME, organism-based, Canis lupus familiaris; design: dose 5 mg/kg, route intravenous
How it was run: (§1)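 Spontaneously breathing, barbiturate-anesthetized mongrel dogs (n = 4) infused iv at 5.0 mg/kg over 6 min. Total pooled plasma concentrations taken at 6, 15, 30 and 60 min.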

[13] = Plasma concentration in spontaneously breathing dog at 5 mg/kg, iv after 30 mins; format: ADME, organism-based, Canis lupus familiaris; design: dose 5 mg/kg, route intravenous; how it was run: as §1
[14] = test system: Rattus norvegicus; experiment: Effect on acute renal function in rat assessed as change in urine pH per 100 gm body weight at 30 mg/kg, po (RVb= 7.74+/-0.07 mg/dl); format: functional
[15] = Lipophilicity log P of the compound; format: physicochemical; details: octanol/water
[16] = Aqueous solubility at pH 7.4; format: physicochemical; details: aqueous medium
How it was run: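 Solubility measured in water at pH 7.4.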

[17] = Solubility in ethanol; format: physicochemical
[18] = test system: Rattus norvegicus; experiment: Anxiolytic activity in rat assessed as increase in time spent on open arm at 30 mg/kg, po by elevated plus-maze test; format: functional, organism-based; design: dose 30 mg/kg
How it was run: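 Rat elevated plus maze: percent of test time spent in the open arms. Oral dosing in 0.25% Methocel 60 min before testing; n = 12 per dose, mean ± SEM. Analysed by ANOVA followed by Fisher's LSD comparisons against vehicle.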

[19] = test system: Rattus norvegicus; experiment: Toxicity in rat assessed as total distance traveled at 1 mg/kg, po after 1 hr by spontaneous locomotor test; format: organism-based; design: dose 1 mg/kg, route oral; details: in vivo
How it was run: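 Spontaneous locomotor activity in rats dosed po in 0.25% Methocel 1 h pretest; doses up to 100 mg/kg. Compared with the vehicle (zero dose) group, mean ± SEM, N = rats.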

[20] = test system: Rattus norvegicus; experiment: Toxicity in rat assessed as time spent on rotarod at 3 mg/kg, po after 1 hr by rotarod test; format: organism-based; design: dose 3 mg/kg, route oral; details: in vivo
How it was run: (§2)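 Rats, n = 8 per dose, dosed po in 0.25% Methocel 1 h before testing, at 0, 1.0, 3.0, 10, 30 and 100 mg/kg. Read-out is time on rotorod (s), mean ± SEM, compared with the vehicle (zero-dose) group.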

[21] = test system: Rattus norvegicus; experiment: Toxicity in rat assessed as time spent on rotarod at 30 mg/kg, po after 1 hr by rotarod test; format: organism-based; design: dose 30 mg/kg, route oral; details: in vivo; how it was run: as §2
[22] = Clearance in rat at 1 mg/kg, iv and 5 mg/kg, po; format: ADME, organism-based; details: in vivo
How it was run: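 Rats (n = 3) received 1 mg/kg iv in 10% DMAC, 70% propylene glycol and deionized water, or 5 mg/kg orally in 0.5% methylcellulose.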

[23] = Volume of distribution at steady state in rat at 1 mg/kg, iv and 5 mg/kg, po; format: ADME, organism-based; details: in vivo, read-out: Vdss
How it was run: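 Rats (n = 3) dosed iv at 1 mg/kg in 10% DMAC, 70% propylene glycol and deionized water, and orally at 5 mg/kg in 0.5% methylcellulose.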

[24] = Clearance in chimpanzee at 0.5 mg/kg, iv; format: ADME, organism-based, Pan troglodytes; design: dose 0.5 mg/kg, route intravenous; details: in vivo
How it was run: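 Chimpanzee PK. Oral: 1 mg/kg in two alert animals, given as a 1 mg/mL suspension in 50–50 (v/v) 0.5% methylcellulose/Tang orange juice with 1% Tween-80. IV: 0.5 mg/kg in one animal in 10% DMAC, 70% propylene glycol and deionized water, infused over 10 min (0.2 mL/kg). EDTA blood was taken predose and at 2–96 h; iv sampling added 6, 15 and 30 min.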

## CC[C@@H](C)Nc1nc(C)nc2c(-c3ccc(OC)nc3C)c(C)nn12 [PEXACERFONT]
[1]
  Activity: 10 mmHg
[2]
  IC50: > 1000 nM
[3]
  Activity: 4.6 mg/dL
[4]
  Activity: 3 mL/100 g
[5]
  Activity: 90%
[6]
  Activity: -10.7%
[7]
  Activity: 37.5%
[8]
  Activity: -14.6%
[9]
  Activity: -15.2%
[10]
  Activity: -6%
[11]
  Activity: 33.8%
[12]
  concentration at 0.1 h: 1790 nM
[13]
  concentration at 0.5 h: 412 nM
[14]
  Activity: 7.74
[15]
  logP: 4.32
[16]
  solubility: 0.016 mg/mL (≈ 0.047 mM)
[17]
  solubility: 300 mg/mL (≈ 881 mM)
[18]
  Activity: Active
[19]
  Activity: 4106 cm
[20]
  Time: 162 s
[21]
  Time: 157 s
[22]
  clearance: 17.9 mL/min/kg
[23]
  Vd: 14.9 L/kg
[24]
  clearance: 2 mL/min/kg
